The list is not random: actives were taken first. Their share in the collection is about 2.9%.
Statin myotox sup: suppressors of simvastatin-induced myotoxicity in C2C12 myotubes; ATP luminescence, 48 h; scaled: DMSO 0, geranylgeraniol control 100; rescue of ATP level, % at 7.49 µM; 330,000 compounds, 0.78% hits; AID 602340;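 active = mean ATP rescue above about 67%, or every replicate alone reaching that limit, limit read from the data, passing the limit was not always enough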;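 note: myotubes were challenged with 10 µM simvastatin during compound exposure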
SIRT5 inh: inhibitors of human sirtuin-5 desuccinylase | Q9NXA8 | Purified SirT5, succinyl-peptide AMC, trypsin-coupled fluorescence | inhibition, % at 15 µM | 330,000 compounds, 1.1% hits | AID 652115; in the data active = inhibition above about 15%
Target sequence (Q9NXA8 whole entry, looked up): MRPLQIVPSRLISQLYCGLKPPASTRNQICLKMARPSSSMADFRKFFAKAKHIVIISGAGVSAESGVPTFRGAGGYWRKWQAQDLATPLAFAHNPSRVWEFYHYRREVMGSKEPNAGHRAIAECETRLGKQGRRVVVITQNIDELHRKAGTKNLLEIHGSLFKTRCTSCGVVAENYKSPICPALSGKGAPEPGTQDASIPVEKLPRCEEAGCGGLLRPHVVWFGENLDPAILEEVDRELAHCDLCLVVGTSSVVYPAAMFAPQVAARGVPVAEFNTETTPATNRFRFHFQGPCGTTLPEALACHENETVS
DENV2 CPE rescue: DENV2-induced cell death inhibition | DENV2-infected cells, cytopathic effect rescue, plate reader | CPE inhibition, % at 9.99 µM | 350,000 compounds, 1.7% hits | AID 651640; in the data active = CPE inhibition above about 20%, passing the limit was not always enough; tested in BHK-21 cells;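 note: 0% = median of neutral control wells and 100% = median of positive control wells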
PGC1a acetyl inh: modulators of PGC1a acetylation | 350,000 compounds, 0.17% hits | AID 651687 | inhibition, % at 15.6 µM | U2OS PGC1a acetylation, AlphaScreen anti-acetyl-lysine; with virally co-expressed GCN5 acetyltransferase;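 active = every replicate shows inhibition of at least 40%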;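 note: 0% = neutral control wells and 100% = positive control wells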
S100A4 inh HTS: S100A4-myosin IIA interaction inhibition | P26447 | inhibition, % at 10.7 µM | AID 652163 | 360,000 compounds, 0.14% hits | S100A4/TAMRA-MyoIIA peptide fluorescence polarization;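 active = mean inhibition of at least 70% across replicates, with every replicate also reaching that level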
Target sequence (P26447 whole entry, looked up): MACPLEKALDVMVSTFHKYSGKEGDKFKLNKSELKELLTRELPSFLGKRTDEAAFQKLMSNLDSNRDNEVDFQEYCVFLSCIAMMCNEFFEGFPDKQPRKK
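assay system = human S100A4 monomer with TAMRA-labelled myosin IIA peptide | also added = labelled myosin peptide probe, 5 nM | incubation = 5 min between mix addition and reading | control set = DMSO and TFP controls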
Numbers without * were called inactive.

What do the screens show for `O=C(C[C@@H]1C=C[C@H](NC(=O)Nc2cc(F)ccc2F)[C@@H](CO)O1)NCc1ccc2c(c1)OCO2`?
Statin myotox sup: 19; SIRT5 inh: 4; DENV2 CPE rescue: 7; PGC1a acetyl inh: 3; S100A4 inh HTS: 3

Results for CCOC(=O)C(C(=O)OCC)C(Nc1ccccc1)c1ccccc1 (stereo unspecified) ?
Statin myotox sup: 17; SIRT5 inh: -8; DENV2 CPE rescue: -3; PGC1a acetyl inh: 13; S100A4 inh HTS: -2

What do the screens show for `CC1(C)CC(=O)C2=C(C1)NC1=C(C(=O)c3ccccc31)C2c1ccccc1` (stereo unspecified)?
SIRT5 inh: -3; DENV2 CPE rescue: -6; S100A4 inh HTS: -5

Results for CC(C)(OC(=O)c1ccc(C#N)cc1)c1cc2ccccc2c(=O)o1 ?
Statin myotox sup: -9; DENV2 CPE rescue: 37*; PGC1a acetyl inh: -5; S100A4 inh HTS: 1

What do the screens show for `O=C(Nc1ccc(C(=O)N2CCCCC2)cc1)c1ccc(Br)cc1`?
PGC1a acetyl inh: -11

How did O=C(CN1CCOCC1)NCC[C@@H]1CC[C@H](NC(=O)Nc2ccc(F)cc2)[C@H](CO)O1 do in these assays?
Statin myotox sup: 0; SIRT5 inh: 26*; DENV2 CPE rescue: -2; PGC1a acetyl inh: -4; S100A4 inh HTS: 13

What do the screens show for `O=C1NC[C@@H](CCCCN2CCN(Cc3ccccc3)C(=O)C2=O)N(CCC2CCCCC2)C1=O`?
SIRT5 inh: 1; DENV2 CPE rescue: 21*; S100A4 inh HTS: 1

What do the screens show for `O=[N+]([O-])c1cccc(S(=O)(=O)Nc2nc3ccccc3nc2Nc2cccc(S(=O)(=O)N3CCCCC3)c2)c1`?
SIRT5 inh: 25*; DENV2 CPE rescue: -2; S100A4 inh HTS: -12

How did Cc1ccc(S(=O)(=O)N2CC[C@@H]3[C@H](CO)Nc4ccc(-c5ccccc5F)cc4[C@@H]32)cc1 do in these assays?
Statin myotox sup: 1; SIRT5 inh: 7; DENV2 CPE rescue: 147*; PGC1a acetyl inh: -14; S100A4 inh HTS: 4

How did COc1ccccc1-c1cn(CC[C@H]2CC[C@@H](NC(=O)c3ccccc3F)[C@H](CO)O2)nn1 do in these assays?
Statin myotox sup: 5; SIRT5 inh: 1; DENV2 CPE rescue: -2; PGC1a acetyl inh: -9; S100A4 inh HTS: 44

Results for C(=N\Nc1nc2ccccc2[nH]1)/c1ccc2ncccc2c1 ?
Statin myotox sup: -19; SIRT5 inh: -2; DENV2 CPE rescue: 7; PGC1a acetyl inh: 49*; S100A4 inh HTS: 3

How did O=C(COn1nnc2ccc(Cl)cc21)Nc1ccc(F)cc1 do in these assays?
Statin myotox sup: 18; SIRT5 inh: -1; DENV2 CPE rescue: -6; PGC1a acetyl inh: -9; S100A4 inh HTS: 2

How did C[C@H](CO)N1C[C@H](C)[C@H](CN(C)Cc2ccc(-c3ccccc3)cc2)Oc2ccc(NC(=O)Nc3ccc4c(c3)OCO4)cc2C1=O do in these assays?
SIRT5 inh: 0; DENV2 CPE rescue: 24*; PGC1a acetyl inh: -7; S100A4 inh HTS: -28

How did Cc1noc(C)c1S(=O)(=O)N(C)C[C@@H]1Oc2ccc(NC(=O)CCCCCC(=O)Nc3ccccc3N)cc2CC(=O)N([C@H](C)CO)C[C@H]1C do in these assays?
DENV2 CPE rescue: 14; PGC1a acetyl inh: -3

What do the screens show for `COc1ccc2nc(SC(C)C(=O)NC3(C#N)CCCCC3)[nH]c2c1` (stereo unspecified)?
Statin myotox sup: 7; SIRT5 inh: 2; DENV2 CPE rescue: -6; PGC1a acetyl inh: 3; S100A4 inh HTS: 0

What do the screens show for `C[C@H](CO)N1C[C@H](C)[C@H](CN(C)C(=O)C2CCC2)Oc2cc(-c3cccnc3)ccc2S1(=O)=O`?
Statin myotox sup: -5; SIRT5 inh: 0; DENV2 CPE rescue: -3; PGC1a acetyl inh: -11; S100A4 inh HTS: 10

Results for COCC#Cc1cnc2c(c1)C(=O)N([C@H](C)CO)C[C@@H](C)[C@H](CN(C)S(=O)(=O)c1cn(C)cn1)O2 ?
Statin myotox sup: 6; SIRT5 inh: 1; DENV2 CPE rescue: -5; PGC1a acetyl inh: 0; S100A4 inh HTS: 2

Results for C[C@@H]1CN([C@H](C)CO)C(=O)c2cc(NC(=O)CCCN(C)C)ccc2O[C@H]1CN(C)S(=O)(=O)c1cn(C)cn1 ?
SIRT5 inh: -1; DENV2 CPE rescue: 6; PGC1a acetyl inh: 1; S100A4 inh HTS: -1

How did COC(=O)C[C@H]1CC[C@H]2[C@@H](COC[C@H](O)CN2S(=O)(=O)c2ccccc2OC)O1 do in these assays?
Statin myotox sup: -24; SIRT5 inh: 17*; DENV2 CPE rescue: 12; PGC1a acetyl inh: -3; S100A4 inh HTS: -5

What do the screens show for `CCCNC(=O)C(Cc1ccc(I)cc1)NC(=O)c1ccc(C#N)cc1` (stereo unspecified)?
Statin myotox sup: 19; DENV2 CPE rescue: 33*; PGC1a acetyl inh: -8; S100A4 inh HTS: 0

What do the screens show for `O=C(C1CCCC1)N1C[C@@H]2[C@H](c3ccccc31)[C@@H](CO)N2C(=O)Cc1ccccn1`?
Statin myotox sup: 0; SIRT5 inh: 3; DENV2 CPE rescue: 34*; PGC1a acetyl inh: -1; S100A4 inh HTS: 3

What do the screens show for `CCCNC(=O)[C@H]1[C@H](CO)[C@H]2Cn3c(ccc(-c4ccc(F)cc4)c3=O)[C@@H]1N2Cc1ccccc1F`?
Statin myotox sup: -21; SIRT5 inh: -6; DENV2 CPE rescue: -5; S100A4 inh HTS: -5

Results for C[C@@H]1CN([C@@H](C)CO)C(=O)Cc2cc(NS(=O)(=O)c3ccc(Cl)cc3)ccc2O[C@@H]1CN(C)S(=O)(=O)c1ccc(Cl)cc1 ?
Statin myotox sup: -37; SIRT5 inh: 4; DENV2 CPE rescue: 47*; PGC1a acetyl inh: 2; S100A4 inh HTS: -1

Results for C[C@@H]1CN([C@@H](C)CO)S(=O)(=O)c2ccc(C#CC3CC3)cc2O[C@H]1CN(C)C(=O)c1ccncc1 ?
Statin myotox sup: 2; SIRT5 inh: 4; DENV2 CPE rescue: 8; PGC1a acetyl inh: 1; S100A4 inh HTS: 51

How did COc1ccc(C(C)(O)c2nc(-c3ccccc3C)cs2)cc1 (stereo unspecified) do in these assays?
Statin myotox sup: -70; SIRT5 inh: -2; DENV2 CPE rescue: 8; PGC1a acetyl inh: -15; S100A4 inh HTS: -1

Assay outcomes deposited in PubChem BioAssay by Broad Institute.
